Measurements as given in ChEMBL document CHEMBL4007426, “Phosphinophosphonates and Their Tris-pivaloyloxymethyl Prodrugs Reveal a Negatively Cooperative Butyrophilin Activation Mechanism” (J Med Chem, 2017).
pIC50: −log10 of the molar value. Active and inactive are the calls of the source. The rule behind the calls is not given here.

Tests used:
[1] = Toxicity in human Vgamma9/Vdelta2 T cells treated for 72 hrs measured on day 11 post last treatment by flow cytometry; assay type: cell-based, Vgamma9/Vdelta2 T cell
In short: (§1)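 Human peripheral blood mononuclear cells were treated with compound for 72 h, cultured to day 11, and Vγ9Vδ2 (CD3+/γδ TCR+) cells were assessed by flow cytometry over a dose-response range. Interleukin 2 and untreated controls were included. Runs were done at least three independent times using cells from at least 2 donors.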

[2] = molecular target: Butyrophilin subfamily 3 member A1 (Homo sapiens) (UniProt O00481); experiment: Activation of BTN3A1 in human Vgamma9Vdelta2 T cells assessed as induction of interleukin 2 stimulated cell proliferation by measuring increase in CD3 positive cells at 0.1 uM treated for 72 hrs measured on day 11 post last treatment by flow cytometry; assay type: cell-based
In short: (§2)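 Human peripheral blood mononuclear cells exposed to compound for 72 h together with interleukin 2, then grown for 11 days. CD3+/γδ TCR+ cells were scored by flow cytometry. […] Negative controls were cells with or without interleukin 2 and no compound. Bars show mean and SD, n=3, with ANOVA and Tukey post-hoc test.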

[3] = Selectivity index, ratio of IC50 for human Vgamma9Vdelta2 T cells to EC50 for BTN3A1 in human Vgamma9Vdelta2 T cells; assay type: functional
[4] = molecular target: Butyrophilin subfamily 3 member A1 (Homo sapiens) (UniProt O00481); experiment: Potency index, ratio of HMBPP EC50 to compound EC50 for BTN3A1 in human Vgamma9Vdelta2 T cells
[5] = molecular target: Butyrophilin subfamily 3 member A1 (Homo sapiens) (UniProt O00481); experiment: Activation of BTN3A1 in human Vgamma9Vdelta2 T cells assessed as induction of interleukin 2 stimulated cell proliferation by measuring increase in gammadelta T cell receptor positive cells at 0.1 uM treated for 72 hrs measured on day 11 post last treatment by flow cytometry; in short: as §2
[6] = system: K562; experiment: Antiproliferative activity against human K562 cells after 72 hrs by fluorescence spectroscopy; assay type: cell-based; details: K562, 72 h
In short: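 K562 cells at 1 × 10^4 cells/100 μL exposed to compounds for 72 h. Fluorescent viability reagent added for the final 2 h, then fluorescence read. Viability expressed as percent of untreated cells after subtracting a media-only blank.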

[7] = molecular target: Butyrophilin subfamily 3 member A1 (Homo sapiens) (UniProt O00481); experiment: Binding affinity to recombinant C-terminal His-tagged BTN3A1 intracellular domain (unknown origin) expressed in BL21(DE) assessed as change in entropy at 688 uM by isothermal titration calorimetry
In short: (§3)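 Purified full BTN3A1 intracellular domain at 43 μM titrated with compound at 300–860 μM by isothermal titration calorimetry. Three independent titrations per compound.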

[8] = molecular target: Butyrophilin subfamily 3 member A1 (Homo sapiens) (UniProt O00481); experiment: Binding affinity to recombinant C-terminal His-tagged BTN3A1 intracellular domain (unknown origin) expressed in BL21(DE) assessed as change in entropy at 240 uM by isothermal titration calorimetry
[9] = molecular target: Butyrophilin subfamily 3 member A1 (Homo sapiens) (UniProt O00481); experiment: Binding affinity to recombinant C-terminal His-tagged BTN3A1 intracellular domain (unknown origin) expressed in BL21(DE) assessed as change in entropy at 480 uM by isothermal titration calorimetry; in short: as §3
[10] = Safety index, ratio of HMBPP IC50 to compound IC50 for human K562 cells; assay type: ADME, cell-based; details: read-out: Ratio IC50
In short: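 Direct K562 toxicity: 1 × 10^4 cells/100 μL exposed to compounds for 72 h, with cell quantibluo reagent added for the final 2 h and a fluorescence read-out. Viable cells were expressed as % of untreated control after subtracting a media-only blank, giving an IC50. The fold value divides the reference IC50 by the test IC50.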

[11] = molecular target: Butyrophilin subfamily 3 member A1 (Homo sapiens) (UniProt O00481); experiment: Binding affinity to recombinant C-terminal His-tagged BTN3A1 intracellular domain (unknown origin) expressed in BL21(DE) at […] by isothermal titration calorimetry
In short: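 Full intracellular domain of BTN3A1 was purified as previously described. Protein was at 43 μM and titrant compound at 300–860 μM. Three independent titrations were run per compound.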

[12] = Toxicity in human Vgamma9/Vdelta2 T cells at >= 10 uM treated for 72 hrs measured on day 11 post last treatment by flow cytometry; assay type: cell-based; details: vgamma9/vdelta2 t cell; in short: as §1
[13] = molecular target: Butyrophilin subfamily 3 member A1 (Homo sapiens) (UniProt O00481); experiment: Inhibition of HMBPP binding to recombinant C-terminal His-tagged BTN3A1 intracellular domain (unknown origin) expressed in BL21(DE) assessed as change in entropy of HMBPP binding at 100-fold molar excess of compound by isothermal titration calorimetry (reference value: 19 kJ/mol); assay type: cell-based
[14] = molecular target: Butyrophilin subfamily 3 member A1 (Homo sapiens) (UniProt O00481); experiment: Inhibition of HMBPP binding to recombinant C-terminal His-tagged BTN3A1 intracellular domain (unknown origin) expressed in BL21(DE) by isothermal titration calorimetry
[15] = molecular target: Butyrophilin subfamily 3 member A1 (Homo sapiens) (UniProt O00481); experiment: Inhibition of HMBPP binding to recombinant C-terminal His-tagged BTN3A1 intracellular domain (unknown origin) expressed in BL21(DE) assessed as change in entropy of HMBPP binding at 10-fold higher dose of compound by isothermal titration calorimetry (reference value: 19 kJ/mol); assay type: cell-based

Butyrophilin subfamily 3 member A1 (Homo sapiens), sequence (O00481 30-513 limits assumed): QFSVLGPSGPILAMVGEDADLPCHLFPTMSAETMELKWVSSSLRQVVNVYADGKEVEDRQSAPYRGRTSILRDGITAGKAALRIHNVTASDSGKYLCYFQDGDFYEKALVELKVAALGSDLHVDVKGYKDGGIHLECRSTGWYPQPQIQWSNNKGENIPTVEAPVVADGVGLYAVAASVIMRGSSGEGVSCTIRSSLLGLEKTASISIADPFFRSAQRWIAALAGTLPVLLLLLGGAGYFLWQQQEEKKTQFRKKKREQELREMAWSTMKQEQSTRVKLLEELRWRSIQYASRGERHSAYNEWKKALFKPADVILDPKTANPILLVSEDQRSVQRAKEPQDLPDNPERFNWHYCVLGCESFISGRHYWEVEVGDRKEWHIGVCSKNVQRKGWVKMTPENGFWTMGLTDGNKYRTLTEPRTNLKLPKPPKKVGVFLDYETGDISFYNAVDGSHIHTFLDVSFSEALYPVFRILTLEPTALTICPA

Activity [2] | Activity [5] | SMILES | IC50 at 72 h [1] | pIC50 [6] | further results
Active | Active | C/C(=C\CCP(=O)(OCOC(=O)C(C)(C)C)OCOC(=O)C(C)(C)C)CO | 0.6 µM | – | Ratio IC50/EC50 [3]: 110; Ratio EC50 [4]: 0.094
– | – | COP(=O)(CC/C=C(\C)CO)CP(=O)(OC)OC (configuration not stated) | > 100 µM | < 4.00 | –
– | – | C/C(=C\CCP(=O)(O)CP(=O)(O)O)CO | > 100 µM | < 4.00 | TdeltaS [7]: -12.1 kcal/mol; TdeltaS [8]: -12 kcal/mol; TdeltaS [9]: -13.2 kcal/mol
– | – | C/C(=C\CCP(=O)(O)O)CO | – | – | Ratio EC50 [4]: 0.00013
Active | Active | C/C(=C\CCP(=O)(CP(=O)(OCOC(=O)C(C)(C)C)OCOC(=O)C(C)(C)C)OCOC(=O)C(C)(C)C)CO (configuration not stated) | 3.5 µM | – | Ratio IC50/EC50 [3]: 85; selectivity ratio [10]: > 29; Activity [11]: inactive; Activity [12]: Toxic
Active | Active | C/C(=C\COP(=O)(O)OP(=O)(O)O)CO | 0.5 µM | < 4.00 | –
– | – | CC(C)=CCCP(=O)(CP(=O)(OCOC(=O)C(C)(C)C)OCOC(=O)C(C)(C)C)OCOC(=O)C(C)(C)C (configuration not stated) | > 100 µM | 5.01 | selectivity ratio [10]: > 10
– | – | CC(C)=CCCP(=O)(O)CP(=O)(O)O | > 100 µM | < 4.00 | TdeltaS [13]: 6.69 kcal/mol; inhibition [14]: Dose-dependent effect; TdeltaS [15]: -1.1 kcal/mol
